Results reported in ChEMBL document CHEMBL1150405, “Structure-activity study of endomorphin-2 analogs with C-terminal modifications by NMR spectroscopy and molecular modeling” (Bioorg Med Chem, 2008).

Assays:
[1] = Selectivity ratio of IC50 for guinea pig ileum to IC50 for mouse vas deferens assay; assay type: tissue-based
Mu-type opioid receptor = Mu-type opioid receptor (Rattus norvegicus, UniProt P33535); test: Displacement of [3H]DAMGO from mu opioid receptor in rat brain membrane; assay type: cell membranes
In short: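 Wistar rat brain membranes (cerebellum removed) in 50 mM Tris–HCl, pH 7.4. [³H]DAMGO at 0.5 nM with varying peptide concentrations for 1 h at 25 °C in a rotating incubator. Stopped by vacuum filtration through GF/C filters, washed three times with ice-cold buffer, then scintillation counted. Nonspecific binding taken with naloxone. Duplicates, repeated at least three times; Ki derived.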

Mu-opioid receptor = Mu-opioid receptor (Cavia porcellus, UniProt Q8CGM4); test: Agonist activity at mu opioid receptor in guinea pig ileum assessed as inhibition of electrically-stimulated contraction; assay type: functional, tissue-based
In short: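 Guinea pig ileum in a 10-ml bath of Krebs–Henseleit solution at 37 °C, aerated with 95% O₂/5% CO₂. Twitches evoked by 0.1-Hz, 50-V, 0.5-ms rectangular pulses; isometric recording. […] Arithmetic mean of five to eight measurements.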

[2] = target: Delta-type opioid receptor (Rattus norvegicus, UniProt P33533); test: Displacement of [3H]DPDPE from delta opioid receptor in rat brain membrane; assay type: cell membranes
In short: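 Wistar rat brain membranes (cerebellum removed) in 50 mM Tris–HCl, pH 7.4. [³H]DPDPE at 1 nM with varying peptide concentrations for 3 h at 25 °C in a rotating incubator. GF/C vacuum filtration, three ice-cold buffer washes, scintillation counting. Naloxone defined nonspecific binding. Duplicates, repeated at least three times; Ki calculated.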

Rattus norvegicus = organism: Rattus norvegicus; test: Selectivity ratio of Ki for delta opioid receptor to Ki for mu opioid receptor in rat brain membrane; assay type: cell membranes
[3] = target: Delta-type opioid receptor (Mus musculus, UniProt P32300); test: Agonist activity at delta opioid receptor in mouse vas deferens assessed as inhibition of electrically-stimulated contraction; assay type: functional, tissue-based
In short: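 Mouse vas deferens held at 36 °C in aerated (95% O₂/5% CO₂) Krebs–Henseleit, 10-ml bath. Pulse pairs (1-ms width, 100 ms apart, 9 V/cm supramaximal) repeated every 10 s; isometric twitch recording.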

Sequence of Delta-type opioid receptor (Rattus norvegicus, UniProt P33533) (P33533 whole entry): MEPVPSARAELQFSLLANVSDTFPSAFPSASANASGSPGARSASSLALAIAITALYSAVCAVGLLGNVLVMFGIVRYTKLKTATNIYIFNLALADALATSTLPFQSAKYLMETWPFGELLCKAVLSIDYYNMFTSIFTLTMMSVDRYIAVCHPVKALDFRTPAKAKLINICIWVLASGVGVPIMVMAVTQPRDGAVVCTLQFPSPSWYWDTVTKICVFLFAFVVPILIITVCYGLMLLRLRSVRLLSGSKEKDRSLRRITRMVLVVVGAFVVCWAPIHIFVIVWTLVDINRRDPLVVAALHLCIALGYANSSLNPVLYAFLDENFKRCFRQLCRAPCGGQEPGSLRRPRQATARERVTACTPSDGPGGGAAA
Sequence of Delta-type opioid receptor (Mus musculus, UniProt P32300) (P32300 whole entry): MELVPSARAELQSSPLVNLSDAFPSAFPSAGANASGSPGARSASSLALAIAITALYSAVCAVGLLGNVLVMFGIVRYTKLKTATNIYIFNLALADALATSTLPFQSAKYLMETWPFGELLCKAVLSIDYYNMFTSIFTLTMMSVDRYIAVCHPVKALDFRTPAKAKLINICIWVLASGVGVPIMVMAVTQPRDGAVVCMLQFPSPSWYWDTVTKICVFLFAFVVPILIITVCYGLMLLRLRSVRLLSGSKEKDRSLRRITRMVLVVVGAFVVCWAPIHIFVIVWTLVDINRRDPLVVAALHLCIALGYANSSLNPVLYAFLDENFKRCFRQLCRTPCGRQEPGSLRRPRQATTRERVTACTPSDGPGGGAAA
Sequence of Mu-opioid receptor (Q8CGM4 whole entry): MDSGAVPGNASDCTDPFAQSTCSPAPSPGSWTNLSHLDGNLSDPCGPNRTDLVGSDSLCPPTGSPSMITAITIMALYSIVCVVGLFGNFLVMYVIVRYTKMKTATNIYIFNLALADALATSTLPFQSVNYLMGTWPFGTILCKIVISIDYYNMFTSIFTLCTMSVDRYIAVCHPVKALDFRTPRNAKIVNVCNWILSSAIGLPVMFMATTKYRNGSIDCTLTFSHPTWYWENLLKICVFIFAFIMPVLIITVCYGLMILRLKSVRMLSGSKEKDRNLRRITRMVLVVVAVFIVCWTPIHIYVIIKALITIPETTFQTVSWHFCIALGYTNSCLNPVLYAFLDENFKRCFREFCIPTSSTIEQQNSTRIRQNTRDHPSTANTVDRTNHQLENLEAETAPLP
Sequence of Mu-type opioid receptor (P33535 whole entry): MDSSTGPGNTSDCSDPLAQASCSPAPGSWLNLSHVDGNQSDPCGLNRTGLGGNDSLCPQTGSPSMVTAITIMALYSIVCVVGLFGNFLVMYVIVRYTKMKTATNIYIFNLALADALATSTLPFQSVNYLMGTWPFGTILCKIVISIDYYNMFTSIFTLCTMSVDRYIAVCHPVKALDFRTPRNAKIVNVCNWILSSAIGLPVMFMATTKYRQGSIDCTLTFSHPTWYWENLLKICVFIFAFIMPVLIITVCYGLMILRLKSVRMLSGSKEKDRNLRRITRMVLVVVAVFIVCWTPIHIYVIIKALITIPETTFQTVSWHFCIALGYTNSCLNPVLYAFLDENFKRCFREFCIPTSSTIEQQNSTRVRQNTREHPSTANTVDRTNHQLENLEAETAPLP

| Compound | IC50 ratio (guinea pig ileum / mouse vas deferens) [1] | Ki (Mu-type opioid receptor) | IC50 (Mu-opioid receptor) | Ki [2] | Ratio Ki (Rattus norvegicus) | IC50 [3] |
| --- | --- | --- | --- | --- | --- | --- |
| N[C@@H](Cc1ccc(O)cc1)C(=O)N1CCC[C@H]1C(=O)N[C@@H](Cc1ccccc1)C(=O)N[C@H](CO)Cc1ccccc1 | 1 | 6.34 nM | 29.3 nM | > 10000 nM | > 1580 | 29.2 nM |
| COC(=O)[C@H](Cc1ccccc1)NC(=O)[C@H](Cc1ccccc1)NC(=O)[C@@H]1CCCN1C(=O)[C@@H](N)Cc1ccc(O)cc1 | 1.1 | 9.07 nM | 42.1 nM | > 10000 nM | > 1100 | – |
| NNC(=O)[C@H](Cc1ccccc1)NC(=O)[C@H](Cc1ccccc1)NC(=O)[C@@H]1CCCN1C(=O)[C@@H](N)Cc1ccc(O)cc1 | 0.71 | 9.35 nM | 132 nM | > 10000 nM | > 1070 | – |
| CCOC(=O)[C@H](Cc1ccccc1)NC(=O)[C@H](Cc1ccccc1)NC(=O)[C@@H]1CCCN1C(=O)[C@@H](N)Cc1ccc(O)cc1 | 1 | 15 nM | 64.4 nM | 2940 nM | 196 | 63.7 nM |
| CC(C)(C)OC(=O)[C@H](Cc1ccccc1)NC(=O)[C@H](Cc1ccccc1)NC(=O)[C@@H]1CCCN1C(=O)[C@@H](N)Cc1ccc(O)cc1 | 40.5 | 50.3 nM | 3000 nM | 247 nM | 4.9 | 74.1 nM |
| CNC(=O)[C@H](Cc1ccccc1)NC(=O)[C@H](Cc1ccccc1)NC(=O)[C@@H]1CCCN1C(=O)[C@@H](N)Cc1ccc(O)cc1 | 2.5 | 29.2 nM | 136 nM | 8470 nM | 290 | 54.6 nM |
| CN(C)C(=O)[C@H](Cc1ccccc1)NC(=O)[C@H](Cc1ccccc1)NC(=O)[C@@H]1CCCN1C(=O)[C@@H](N)Cc1ccc(O)cc1 | 0.66 | 273 nM | 1810 nM | > 10000 nM | > 36.7 | 2720 nM |
